The record followed here is ChEMBL document CHEMBL3217420, “Design, synthesis and initial biological evaluation of a novel pladienolide analog scaffold” (Medchemcomm, 2011).

The source made the active and inactive calls. No cut-off for these calls is given here.

As usually defined, the IC50 is the concentration that gives 50% inhibition.

Common to all, as to type: functional, cell-based
Assay [1] can be described thus: Cytotoxicity in human JeKo1 cells assessed as growth inhibition after 72 hrs by XTT assay. Particulars: JeKo-1, 72 h. Put shortly: (§1)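 XTT assay after 72 h continuous compound exposure. IC50 is the concentration that inhibits growth to 50% of the DMSO vehicle-treated control. It was calculated by sigmoidal fitting of dose-response curves. Values are mean ± standard error of 3 independent experiments.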
On the technique in general: Formazan colour is commonly taken as a measure of viable cells.

Another assay concerns PC-3. Briefly: Cytotoxicity in human PC3 cells assessed as growth inhibition after 72 hrs by XTT assay. Particulars: PC-3, 72 h. Put shortly:
as §1

Assay [2] has as its system SK-MEL-2. Briefly: Cytotoxicity in human SK-MEL-2 cells assessed as growth inhibition after 72 hrs by XTT assay. Particulars: SK-MEL-2, 72 h. Put shortly: as §1
The subject of the next assay is MOLT-4. The assay is described as follows: Cytotoxicity in human MOLT4 cells assessed as growth inhibition after 72 hrs by XTT assay. Particulars: MOLT-4, 72 h. Summed up: as §1
The next assay concerns MCF7. Briefly: Cytotoxicity in human MCF7 cells assessed as growth inhibition after 72 hrs by XTT assay. As to conditions: MCF7, 72 h. Put shortly: as §1
In a further assay the test system is NCI-H226. Briefly: Cytotoxicity in human NCI-H226 cells assessed as growth inhibition after 72 hrs by XTT assay. As to conditions: NCI-H226, 72 h. Summed up: as §1
The subject of assay [3] is SK-MEL-2. Briefly: Modulation of MDM2 mRNA splicing in human SK-MEL-2 cells assessed as formation of two spliced MDM2 mRNA variants at 10 uM after 6 hrs by blotting assay. Put shortly: (§2)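 SK-MEL-2 melanoma cells were exposed to DMSO vehicle or to the designated compound concentrations for 6 hours. MDM2 mRNA was then examined for the properly spliced form and for alternatively spliced variant forms.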

The test system of assay [4] is SK-MEL-2. Briefly: Modulation of MDM2 mRNA splicing in human SK-MEL-2 cells assessed as increase in properly spliced MDM2 mRNA at 1 uM after 6 hrs by blotting assay. Put shortly: as §2
The subject of assay [5] is SK-MEL-2. Briefly: Modulation of MDM2 mRNA splicing in human SK-MEL-2 cells assessed as formation of two spliced MDM2 mRNA variants at 100 uM after 6 hrs by blotting assay. Summed up:
as §2

The subject of assay [6] is SK-MEL-2. Briefly: Modulation of MDM2 mRNA splicing in human SK-MEL-2 cells assessed as increase in properly spliced MDM2 mRNA at 10 to 25 uM after 6 hrs by blotting assay. Summed up:
as §2

Assay [7] deals with SK-MEL-2. The assay is described as follows: Modulation of MDM2 mRNA splicing in human SK-MEL-2 cells assessed as increase in properly spliced MDM2 mRNA at 10 to 100 uM after 6 hrs by blotting assay. Put shortly:
as §2

Assay [8] concerns SK-MEL-2. Briefly: Modulation of MDM2 mRNA splicing in human SK-MEL-2 cells assessed as formation of two spliced MDM2 mRNA variants at 10 to 100 uM after 6 hrs by blotting assay. Summed up:
as §2

As to `CC(=O)O[C@H]1/C=C/C[C@@H](/C(C)=C/C=C/CC[C@H]2O[C@@H]2C[C@H](C)O)OC(=O)CCCC[C@@]1(C)O` (mixture of isomers), the IC50 (in assay [1]; in the assay with PC-3; in the assay on SK-MEL-2 [2]) was > 20 µM in each case.
`CC(/C=C/[C@H]1OC(C)(C)C[C@@]2(CO2)[C@@H]1O)=C\C[C@H]1OC[C@@H](NC(=O)/C=C\[C@H](C)OC(=O)C(C)C)CO1`: the IC50 was 0.66 µM with MOLT-4; 0.29 µM in [1]; 4.16 µM in the assay on PC-3; 1.69 µM in the assay on MCF7; 0.7 µM in the assay with SK-MEL-2 [2]; > 10 µM with NCI-H226. The outcome with SK-MEL-2 [3] and with SK-MEL-2 [4] was Active.
With `CC(=O)O[C@H]1/C=C/C[C@@H](/C(C)=C/C=C/CC[C@H]2O[C@@H]2C[C@H](C)O[Si](C)(C)C(C)(C)C)OC(=O)CCCC[C@@]1(C)O`, the half-maximal inhibitory concentration (IC50) in the assay with MOLT-4 is 15.5 µM; in [1], 11.6 µM; with PC-3, 18 µM; in the assay with MCF7, 19.2 µM; in the assay on SK-MEL-2 [2], 10.7 µM; in the assay with NCI-H226, > 20 µM. The result in the assay on SK-MEL-2 [5] and in the assay with SK-MEL-2 [6] was Active.
Consider `COc1ccc(COC/C=C(\C)[C@@H]2C/C=C/[C@H](OC(C)=O)[C@](C)(O)CCCCC(=O)O2)cc1`, for which, in the assay on SK-MEL-2 [7], the result was Active. In addition, the IC50 in the assay with SK-MEL-2 [2] was > 20 µM. The outcome in the assay on SK-MEL-2 [8] was inactive.
As for `CC(=O)O[C@@H](C)/C=C\C(=O)N[C@H]1CC[C@@H](C/C=C(C)/C=C/[C@H]2OC(C)(C)C[C@@]3(CO3)[C@@H]2O)CC1`, the half-inhibitory concentration (IC50) with MOLT-4 is 0.18 µM; in assay [1], 0.11 µM; with PC-3, 2.02 µM; in the assay on MCF7, 0.72 µM; with SK-MEL-2 [2], 0.39 µM; with NCI-H226 it was > 10 µM.
